Experiments:
Type in all cases: functional, cell-based
[1] = system: MDA-MB-231; assay: Cytotoxicity against human MDA-MB-231 cells after 72 hrs by sulforhodamine B assay; conditions: MDA-MB-231, 72 h
In short: (§1)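 Cells seeded at 3–5 × 10^3 per well in RPMI-1640 with 10% FBS containing graded sample concentrations, exposed 72 h. Attached cells fixed with cold 50% trichloroacetic acid 30 min, stained with 0.04% SRB 30 min. Bound dye solubilized in 10 mM Tris-base, absorbance read at 515 nm; IC50 from concentration series.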

[2] = Cytotoxicity against human KBVIN cells after 72 hrs by sulforhodamine B assay; in short: as §1
[3] = system: MCF7; assay: Cytotoxicity against human MCF7 cells after 72 hrs by sulforhodamine B assay; conditions: MCF7, 72 h; in short: as §1
[4] = system: KB; assay: Cytotoxicity against human KB cells after 72 hrs by sulforhodamine B assay; in short: as §1
[5] = system: A549; assay: Cytotoxicity against human A549 cells after 72 hrs by sulforhodamine B assay; conditions: A549, 72 h; in short: as §1

| Compound | IC50 [1] | IC50 [2] | IC50 [3] | IC50 [4] | IC50 [5] |
| --- | --- | --- | --- | --- | --- |
| CC[C@@]1(O)C(=O)OCc2c1cc1n(c2=O)Cc2c-1nc1ccccc1c2CN1CCN(S(=O)(=O)c2ccccc2)CC1 | 46.4 nM | 70.4 nM | 4.9 nM | 2 nM | 0.25 nM |
| CCc1c2c(nc3ccc(OC(=O)N4CCC(N5CCCCC5)CC4)cc13)-c1cc3c(c(=O)n1C2)COC(=O)[C@]3(O)CC [IRINOTECAN] | – | > 20000 nM | – | – | – |
| CC[C@@]1(O)C(=O)OCc2c1cc1n(c2=O)Cc2cc3ccccc3nc2-1 [CAMPTOTHECIN] | 307 nM | 15.7 nM | 87.5 nM | 50 nM | 8.63 nM |
| CC[C@@]1(O)C(=O)OCc2c1cc1n(c2=O)Cc2c-1nc1ccccc1c2CN1CCN(S(=O)(=O)c2ccc([N+](=O)[O-])cc2)CC1 | 350 nM | 481 nM | 96.2 nM | 55.5 nM | 29.7 nM |
| CC[C@@]1(O)C(=O)OCc2c1cc1n(c2=O)Cc2c-1nc1ccccc1c2CN1CCN(S(=O)(=O)c2ccc(C(C)C)cc2)CC1 | 122 nM | 81.4 nM | 67.6 nM | 15.9 nM | 4.37 nM |
| CC[C@@]1(O)C(=O)OCc2c1cc1n(c2=O)Cc2c-1nc1ccccc1c2CN1CCN(S(=O)(=O)c2ccc3ccccc3c2)CC1 | 113 nM | 165 nM | 81.3 nM | 44.2 nM | 13 nM |
| CC[C@@]1(O)C(=O)OCc2c1cc1n(c2=O)Cc2cc3c(CN(C)C)c(O)ccc3nc2-1 [TOPOTECAN] | – | 287 nM | – | – | – |
| CC[C@@]1(O)C(=O)OCc2c1cc1n(c2=O)Cc2c-1nc1ccccc1c2CN1CCN(S(=O)(=O)N(C)C)CC1 | 336 nM | 141 nM | 71.5 nM | 78.6 nM | 7.22 nM |
| CC[C@@]1(O)C(=O)OCc2c1cc1n(c2=O)Cc2c-1nc1ccccc1c2CN1CCN(S(=O)(=O)c2cc(F)cc(F)c2)CC1 | 82.6 nM | 266 nM | 56.3 nM | 21 nM | 0.7 nM |
| CC[C@@]1(O)C(=O)OCc2c1cc1n(c2=O)Cc2c-1nc1ccccc1c2CN1CCN(S(=O)(=O)c2ccc(Cl)cc2)CC1 | 75.4 nM | 20.2 nM | 34.5 nM | 96.9 nM | 6.92 nM |
| CC[C@@]1(O)C(=O)OCc2c1cc1n(c2=O)Cc2c-1nc1ccccc1c2CN1CCN(S(=O)(=O)c2ccc(C)cc2)CC1 | 84.2 nM | 34.6 nM | 18.2 nM | 84.5 nM | 0.89 nM |
| CC[C@@]1(O)C(=O)OCc2c1cc1n(c2=O)Cc2c-1nc1ccccc1c2CN1CCN(S(=O)(=O)c2ccc(F)cc2)CC1 | 62.8 nM | 25.7 nM | 37.6 nM | 76.3 nM | 0.5 nM |
| CC[C@@]1(O)C(=O)OCc2c1cc1n(c2=O)Cc2c-1nc1ccccc1c2CN1CCN(S(=O)(=O)c2cccs2)CC1 | 30.5 nM | 57.5 nM | 8 nM | 71.3 nM | 0.21 nM |
| CC[C@@]1(O)C(=O)OCc2c1cc1n(c2=O)Cc2c-1nc1ccccc1c2CN1CCN(S(=O)(=O)c2cc(OC)cc(OC)c2)CC1 | 6.4 nM | 1.2 nM | 34 nM | 2.9 nM | 1.42 nM |
| CC[C@@]1(O)C(=O)OCc2c1cc1n(c2=O)Cc2c-1nc1ccccc1c2CN1CCN(S(=O)(=O)Cc2ccccc2)CC1 | 552 nM | 416 nM | 362 nM | 195 nM | 27.4 nM |
| CC[C@@]1(O)C(=O)OCc2c1cc1n(c2=O)Cc2c-1nc1ccccc1c2CN1CCN(S(=O)(=O)c2ccc(OC)cc2)CC1 | 124 nM | 142 nM | 70.9 nM | 20.7 nM | 5.36 nM |
| CC[C@@]1(O)C(=O)OCc2c1cc1n(c2=O)Cc2c-1nc1ccccc1c2CN1CCN(S(=O)(=O)c2cccnc2)CC1 | 106 nM | 327 nM | 61 nM | 67.8 nM | 21.9 nM |
| CCCCS(=O)(=O)N1CCN(Cc2c3c(nc4ccccc24)-c2cc4c(c(=O)n2C3)COC(=O)[C@]4(O)CC)CC1 | 134 nM | 203 nM | 74.9 nM | 8.5 nM | 4.01 nM |
| CCc1ccc(S(=O)(=O)N2CCN(Cc3c4c(nc5ccccc35)-c3cc5c(c(=O)n3C4)COC(=O)[C@]5(O)CC)CC2)cc1 | 105 nM | 126 nM | 61.8 nM | 10.9 nM | 0.65 nM |

— ChEMBL document CHEMBL4007483, “Design, synthesis and potent cytotoxic activity of novel 7-(N-[(substituted-sulfonyl)piperazinyl]-methyl)-camptothecin derivatives” (Bioorg Med Chem Lett, 2017)
